Screening data (PubChem)
Jurkat viability – cytotoxicity toward Jurkat T cells, primary screen, cytotoxicity control, cell-based, Jurkat E6.1, 60K MLSMR library; hit rate 1.2% among 56,000; inhibition, % at 4 µM; Jurkat E6.1 viability, ATP luminescence, 48 h; AID 463, 2006;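 active = inhibition above the mean inhibition of all tested compounds plus 3 SD, cut at about 28% in these data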
Lung fibro prol – antiproliferative effect on LL 47 fibroblasts – human, LL 47 cells, CellTiter-Glo luminescence, primary screen | LL 47 human lung fibroblast viability, ATP luminescence; active compounds read low | viability, % at 10 µM | hit rate 1.1% among 85,000 | AID 719, 2007;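 active = viability at or below 50% in the single dose screen; inactive = viability above 50%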;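 note: compound exposure lasted 72 h before the ATP readout; 100% = median luminescence of untreated cell-only wells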
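Times – overnight cell rest, 72 h compound treatment at 37 °C · Test system – human lung fibroblast line LL 47, low passage · Amount – 1,150 cells in each well · Controls – cell-only wells, no compound · Doses – 0.1% DMSO in all compound wells · Measured by – CellTiter-Glo luminescence · Buffer or medium – IMEM plus 15% FBS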
HUVEC inhibit – inhibitors of HUVEC proliferation, primary screen, cell-based, 384-well; hit rate 1.1% among 86,000; viability, % at 10 µM (by protocol); CellTiter-Glo luminescence, 72 h; active compounds read low;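 active = viability at or below 30%; inactive = viability above 30%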;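 note: 100% = median luminescence of DMSO-only cell control wells on each plate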
H69AR inhibit – proliferation blockers of H69AR lung cancer cells, primary screen, cell-based, human, 86K library; H69AR lung tumor viability, ATP luminescence, 72 h; active compounds read low; viability, % at 10 µM; hit rate 6% among 85,000;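 active = viability at or below 40%; inactive = viability above 40%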;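 note: multidrug resistant small cell line overexpressing MRP-1 efflux transporter; 100% = mean luminescence of untreated control wells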
F-actin modifier – modifiers of F-actin cytoskeleton organization, primary screen, imaging, HUVEC, phalloidin staining, high-content imaging. HUVEC TNFa F-actin phalloidin imaging. inhibition, % at 2 µM. hit rate 0.18% among 91,000. AID 836, 2007;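 active = inhibition above the batch mean plus 3 SD and confirmed as a hit by visual image inspection, cut at about 30% in these data, passing the limit was not always enough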
PTK2B oligo ant – antagonists of Pyk2 self-association, primary screen, Q293 cells, FERM NanoBiT luminescence, HTS; hit rate 0.83% among 99,000; active compounds read low; Protein-tyrosine kinase 2-beta (Homo sapiens), Q14289; z-score (the deposit names both 25 µM and 10 µM);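 active = Z-score of -3 or lower, scaled per plate to the spread of control and sample wells; inactive = z-score above -3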;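 note: negative z-score means lost luminescence so less FERM oligomerization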
* marks the source's active call; other numbers are inactive results. The list is not random: actives were taken first. Their share in the collection is about 6%.

O=C(CN(Cc1ccco1)C(=O)c1cccc(Cl)c1)Nc1c(Cl)cc(Cl)cc1Cl was read as F-actin modifier -7 and PTK2B oligo ant -1.9.
For Cc1nc2sc3c(c2c2nnc(SCC(=O)NCc4ccco4)n12)CCCC3 the results were Jurkat viability 0, F-actin modifier 19 and PTK2B oligo ant -0.57.
Screening COc1cc(C2C3=C(Nc4ncnn42)c2ccccc2CC3)cc(OC)c1OC (centres undefined) returned Jurkat viability 98*, Lung fibro prol 50, HUVEC inhibit 54, H69AR inhibit 29*, F-actin modifier -10 and PTK2B oligo ant 0.81.
Screening COc1ccc(-n2c(N)c(C(=O)NCc3ccco3)c3nc4ccccc4nc32)cc1 returned F-actin modifier -17 and PTK2B oligo ant -1.1.
Screening CCCc1[nH]c(=O)c(C#N)c2c1CCCC2 returned Lung fibro prol 96, HUVEC inhibit 100, H69AR inhibit 86, F-actin modifier 11 and PTK2B oligo ant -0.37.
`O=C(Nc1ccccc1C(F)(F)F)c1cc(-c2ccccc2O)on1` gave Jurkat viability 89*, Lung fibro prol 103, HUVEC inhibit 108, H69AR inhibit 83 and PTK2B oligo ant 1.4.
Screening CN(CC(=O)O)S(=O)(=O)c1cccs1 returned Jurkat viability 0, Lung fibro prol 104, HUVEC inhibit 103, H69AR inhibit 92, F-actin modifier 26 and PTK2B oligo ant -0.92.
For COC(=O)c1nnn(-c2nonc2N)c1CN1CCc2ccccc21 the results were Jurkat viability 0, Lung fibro prol 100, HUVEC inhibit 64, H69AR inhibit 28*, F-actin modifier 2 and PTK2B oligo ant 0.4.
For COc1ccc(C2C3=C(Nc4ncnn42)c2ccccc2CCC3)cc1 (centres undefined) the results were Lung fibro prol 97, HUVEC inhibit 96, H69AR inhibit 86, F-actin modifier -2 and PTK2B oligo ant -0.84.
`C=C(c1ccc(O)cc1)c1ccc(O)cc1` gave Jurkat viability -4, HUVEC inhibit 86, H69AR inhibit 23*, F-actin modifier -17 and PTK2B oligo ant -4.6*.
For CCC1CCCCN1CC(=O)Nc1cc(C)nn1-c1nc(C)cc(C)n1 (centres undefined) the results were Jurkat viability 15, Lung fibro prol 81, HUVEC inhibit 72, H69AR inhibit 19*, F-actin modifier 0 and PTK2B oligo ant 1.7.
CCOC(=O)c1c(-c2ccccc2)oc2ccc(O)c(CN(C)C)c12 was read as Lung fibro prol 73, HUVEC inhibit 55, H69AR inhibit 10* and PTK2B oligo ant -0.93.
Screening Cc1ccccc1N1C(=O)c2sc3nc4c(c(=O)n3c2C1=O)CCC4 returned Jurkat viability 1, Lung fibro prol 85, HUVEC inhibit 96, H69AR inhibit 3.4*, F-actin modifier 12 and PTK2B oligo ant 0.16.
`CCOC(=O)c1c(NC(=O)CN2CCCCC2)sc2c1CCCC2O` (centres undefined) gave Jurkat viability 11, Lung fibro prol 92, HUVEC inhibit 73, H69AR inhibit 20* and F-actin modifier -10.
Screening CC(C)Oc1ccc(C(=O)Nc2ccccc2N2CCCC2)cc1 returned Lung fibro prol 88, HUVEC inhibit 111, H69AR inhibit 32*, F-actin modifier 2 and PTK2B oligo ant -0.11.
Screening CCOc1c(OC)cccc1C1CC(=O)Nc2cc3c(cc21)OCCO3 (centres undefined) returned Jurkat viability 9, Lung fibro prol 96, HUVEC inhibit 77 and H69AR inhibit 15*.
For CCn1c(=O)cc(SCC(=O)Nc2ccccc2N2CCN(C)CC2)c2ccccc21 the results were Jurkat viability 2, Lung fibro prol 100, HUVEC inhibit 86 and H69AR inhibit 52.
For CCN(CC)CCN1C(=O)c2oc3ccccc3c(=O)c2C1c1cccc(Br)c1 (centres undefined) the results were Jurkat viability -2, Lung fibro prol 101, HUVEC inhibit 101, H69AR inhibit 37*, F-actin modifier 19 and PTK2B oligo ant 0.27.
